# Calls of active or inactive are those of the source. The calls are words filed in the database; no cut-off is given here.
# How the values were obtained:
# U-266 [1] = experiment: Induction of apoptosis in human U-266 cells assessed as necrotic cells at 8 uM incubated for 48 hrs by Annexin-V/FITC and PI staining based flow cytometry analysis (reference value: 5.99 %); format: functional
# In short: (§1)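 U266 cells seeded at 1 × 10⁵ per 2 mL well in six-well plates and exposed to 1, 2 or 8 μM for 48 h. Cells collected, washed twice in cold PBS and resuspended in binding buffer. Annexin V-FITC added for 15 min, then PI for 5 min, both at 37 °C in the dark. Analysed by flow cytometry.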
# [2] = molecular target: T1, Bromodomain-containing protein 4 (Homo sapiens, UniProt O60885); experiment: Potency index, ratio of 6-(3,5-Dimethylisoxazol-4-yl)-1-methyl-4-phenyl-3,4-dihydroquinazolin-2(1H)-one IC50 to test compound IC50 for inhibition of BRD4-BD1 (unknown origin)
# [3] = Cytotoxicity against human MCF-10A cells assessed as inhibition of cell proliferation at 2 uM incubated for 48 hrs by MTT assay; format: cell-based
# In short: (§2)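 Cryopreserved cells thawed at 37 °C, cultured one day, then seeded at 5000–10,000 cells/well in 96-well plates and left overnight to attach. Compound added at a single concentration or as a gradient series and incubated 48 h. MTT solution added and absorbance read.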
# U-266 [4] = experiment: Induction of apoptosis in human U-266 cells assessed as necrotic cells at 1 uM incubated for 48 hrs by Annexin-V/FITC and PI staining based flow cytometry analysis (reference value: 5.99 %); format: functional; in short: as §1
# HepG2 [5] = experiment: Antiproliferative activity against human HepG2 cells assessed as inhibition of cell proliferation at 2 uM incubated for 48 hrs by MTT assay relative to control; format: functional; in short: as §2
# U-266 [6] = experiment: Induction of apoptosis in human U-266 cells assessed as nucleus condensation at 1 to 8 uM incubated for 48 hrs by DAPI staining based fluorescence microscopic analysis; format: functional, cell-based; details: dose 1-8 µM
# In short: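 U266 cells plated at 20000 cells/well in 12-well plates overnight, then treated at 1, 2 and 8 μM for 48 h. After a PBS wash, cells were stained with DAPI for 5 min, washed again and imaged under a fluorescence microscope for nuclear condensation.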
# U-266 [7] = experiment: Induction of apoptosis in human U-266 cells assessed as late apoptotic cells at 2 uM incubated for 48 hrs by Annexin-V/FITC and PI staining based flow cytometry analysis (reference value: 0.032 %); format: functional; in short: as §1
# U-266 [8] = experiment: Induction of apoptosis in human U-266 cells assessed as early apoptotic cells at 1 uM incubated for 48 hrs by Annexin-V/FITC and PI staining based flow cytometry analysis (reference value: 1.36 %); format: functional; in short: as §1
# U-266 [9] = experiment: Induction of apoptosis in human U-266 cells assessed as viable cells at 8 uM incubated for 48 hrs by Annexin-V/FITC and PI staining based flow cytometry analysis (reference value: 92.6 %); format: functional; details: read-out: Activity; in short: as §1
# U-266 [10] = experiment: Induction of apoptosis in human U-266 cells assessed as necrotic cells at 2 uM incubated for 48 hrs by Annexin-V/FITC and PI staining based flow cytometry analysis (reference value: 5.99 %); format: functional; in short: as §1
# U-266 [11] = experiment: Induction of apoptosis in human U-266 cells incubated for 48 hrs by Annexin-V/FITC and PI staining based flow cytometry analysis; format: functional, cell-based; details: dose 1-8 µM; in short: as §1
# U-266 [12] = experiment: Induction of apoptosis in human U-266 cells assessed as late apoptotic cells at 8 uM incubated for 48 hrs by Annexin-V/FITC and PI staining based flow cytometry analysis (reference value: 0.032 %); format: functional; in short: as §1
# U-266 [13] = experiment: Antiproliferative activity against human U-266 cells assessed as inhibition of cell proliferation incubated for 48 hrs by MTT assay; format: functional, cell-based; details: U-266, 48 h; in short: as §2
# U-266 [14] = experiment: Induction of apoptosis in human U-266 cells assessed as viable cells at 2 uM incubated for 48 hrs by Annexin-V/FITC and PI staining based flow cytometry analysis (reference value: 92.6 %); format: functional; details: read-out: Activity; in short: as §1
# [15] = molecular target: T1, Bromodomain-containing protein 4; experiment: Inhibition of BRD4-BD1 (unknown origin) preincubated for 15 mins followed by substrate addition and measured after 1 hr
# U-266 [16] = experiment: Induction of cell cycle arrest in human U-266 cells assessed as increase in accumulation at G0/G1 phase at 1 to 2 uM incubated for 48 hrs by PI staining based flow cytometry analysis; format: functional; details: dose 1-2 µM
# In short: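 U266 cells seeded at 1 × 10⁵ per 2 mL well in six-well plates and treated at 1 and 2 μM for 48 h. Cells harvested, fixed in 70% ethanol on ice for 30 min and washed in PBS. Stained with PI (0.05 mg/mL) plus RNaseA (0.5 mg/mL) for 30 min at room temperature in the dark, then analysed by flow cytometry for cycle distribution.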
# U-266 [17] = experiment: Induction of apoptosis in human U-266 cells assessed as early apoptotic cells at 2 uM incubated for 48 hrs by Annexin-V/FITC and PI staining based flow cytometry analysis (reference value: 1.36 %); format: functional; in short: as §1
# U-266 [18] = experiment: Antiproliferative activity against human U-266 cells assessed as inhibition of cell proliferation at 0.1 uM incubated for 48 hrs by MTT assay relative to control; format: functional; in short: as §2
# U-266 [19] = experiment: Induction of apoptosis in human U-266 cells assessed as viable cells at 1 uM incubated for 48 hrs by Annexin-V/FITC and PI staining based flow cytometry analysis (reference value: 92.6 %); format: functional; details: read-out: Activity; in short: as §1
# MCF7 = experiment: Antiproliferative activity against human MCF7 cells assessed as inhibition of cell proliferation at 2 uM incubated for 48 hrs by MTT assay relative to control; format: functional; in short: as §2
# HepG2 [20] = experiment: Antiproliferative activity against human HepG2 cells assessed as inhibition of cell proliferation incubated for 48 hrs by MTT assay; format: functional, cell-based; details: HepG2, 48 h; in short: as §2
# HCT-116 = experiment: Antiproliferative activity against human HCT-116 cells assessed as inhibition of cell proliferation at 2 uM incubated for 48 hrs by MTT assay relative to control; format: functional; in short: as §2
# U-266 [21] = experiment: Induction of apoptosis in human U-266 cells assessed as late apoptotic cells at 1 uM incubated for 48 hrs by Annexin-V/FITC and PI staining based flow cytometry analysis (reference value: 0.032 %); format: functional; in short: as §1
# CT26 [22] = experiment: Antiproliferative activity against […] assessed as inhibition of cell proliferation incubated for 48 hrs by MTT assay; format: functional, cell-based; details: Mus musculus, CT26, 48 h; in short: as §2
# CT26 [23] = experiment: Antiproliferative activity against […] assessed as inhibition of cell proliferation at 2 uM incubated for 48 hrs by MTT assay relative to control; format: functional; details: Mus musculus; in short: as §2
# U-266 [24] = experiment: Induction of apoptosis in human U-266 cells assessed as early apoptotic cells at 8 uM incubated for 48 hrs by Annexin-V/FITC and PI staining based flow cytometry analysis (reference value: 1.36 %); format: functional; in short: as §1
compound,measurement,setting,value
Cc1noc(C)c1-c1ccc2c(c1)C(c1ccccc1)N(CCCCN1CCN(c3ccc4nnc(Cl)n4n3)CC1)C(=O)N2C (stereo unspecified),Activity,U-266 [1],5.11%
same,Ratio IC50,[2],8
same,"inhibition at 48 h, 2 µM",[3],11.6%
same,Activity,U-266 [4],3.06%
same,inhibition at 2 µM,HepG2 [5],46.7%
same,Activity,U-266 [6],Active
same,Activity,U-266 [7],2.91%
same,Activity,U-266 [8],13.2%
same,viability at 8 µM,U-266 [9],65.4%
same,Activity,U-266 [10],4.6%
same,Activity,U-266 [11],Dose-Dependent Effect
same,Activity,U-266 [12],6.75%
same,IC50,U-266 [13],2.11 µM
same,viability at 2 µM,U-266 [14],77.6%
same,IC50,[15],0.003 µM
same,Activity,U-266 [16],Active
same,Activity,U-266 [17],14.8%
same,inhibition at 0.1 µM,U-266 [18],52.3%
same,viability at 1 µM,U-266 [19],82.6%
same,inhibition at 2 µM,MCF7,35.5%
same,IC50,HepG2 [20],16.7 µM
same,inhibition at 2 µM,HCT-116,61.8%
same,Activity,U-266 [21],1.23%
same,IC50,CT26 [22],15.8 µM
same,inhibition at 2 µM,CT26 [23],41%
same,Activity,U-266 [24],22.7%
